The values that follow come from the EternaBench riboswitch data.

This series has as its system MS2 coat protein. The experiment in a line: apparent Kd, MS2 coat protein; higher = weaker binding; RNA-MaP array; FMN 200 µM where present. The method, boiled down: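 The apparent Kd is the median of filtered binding-curve fits, one per cluster, to green signal normalised to red-channel RNA signal and control-cluster median Fmax. The clusters were on Illumina sequencing chips, and stalled E. coli RNA polymerase had transcribed the designs on them. Titration used SNAP-549-labelled MS2 coat protein from 0.7 or 1.5 nM, doubling to 3 µM, without and then with constant ligand, in 100 mM Tris-HCl pH 7.5, 80 mM KCl, 4 mM MgCl2, BSA, DTT, yeast tRNA and Tween-20.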

Setting [1] is: designed as: OFF switch for flavin mononucleotide, no ligand.
Setting [2] is: ligand present: flavin mononucleotide, designed as: OFF switch for flavin mononucleotide.
The mark [3] stands for this setting: designed as: ON switch for flavin mononucleotide, no ligand.
[4] abbreviates: ligand present: flavin mononucleotide, designed as: ON switch for flavin mononucleotide.

By apparent Kd is commonly meant the concentration giving half-maximal binding under the conditions of the assay. As for “GAUCAAAACACUCCUUACACUACAUGAGGAUCACCCAUGUAGCAGGAUAUCAUUGCUCCUCGCUGUGAGAAGGGCUACGGGCGG”, the “apparent Kd” value worked out at 8.92 nM under setting [1] and 15.6 nM under setting [2].
For the sequence “UCGUAUACACAAGGAUAUCAAUGAUUUGUGGAUCCUACAUGAGGAUCACCCAUGUUUUUAUAUUGUGAGAAGGUGUAGUGUCUU”, the “apparent Kd” value came out at 507 nM under setting [3] and 684 nM under setting [4].
For the sequence “CGGGAGGAAGGAUAUACACGGCCUCCUAGAAUAAAUCCUGGACAUGAGGAUCACCCAUGUAGAAGGUCCACCGA”, the “apparent Kd” value under setting [1] is 18.9 nM and the “apparent Kd” value under setting [2] turned out to be 24.4 nM.
Taken in the same sequence, the figures for “UAUGGUAAAGUCAGGAUAUACGUACAUAAUUCUAGGUAGAAGGGACAUGAGGAUCACCCAUGUAUGGUAGUGUU” were 73 nM and 84 nM.
Consider “GCUAGACGUCGAGGAUAUGGGUGUGCGAGUCUUGGCACUGGACAUGAGGAUCACCCAUGUCGCUUCCAGAAGGCGACGUCCCUA”, for which the “apparent Kd” value runs as follows: under setting [3], 38.6 nM; under setting [4], 6.39 nM.
In the case of “GCUUCCCAUGUGAGGAUAUGUAGGGUUAACCCGAGGCAGAAGGCACAUGAGGAUCACCCAUGUUAAAACUUCUA”, the “apparent Kd” value worked out at 29 nM under setting [1] and 60.6 nM under setting [2].
On to “UGUUGUAUUACAGGAUAUCUAUUAGUUAUAUUUAGAGAAGGGUAUUCACAUGAGGAUCACCCAUGUAUAUACGAGGAAGUUGUG”, for which the “apparent Kd” value turned out to be 54.6 nM under setting [3] and 61.9 nM under setting [4].
For the sequence “ACAUUGCGAGGAUAUACAUGAGGAUCACCCAUGUGGUGGCAGAUACGGUAGGACUAGUGUAGAAGGUGUCAUGG”, the “apparent Kd” value is, setting by setting: under setting [1], 490 nM; under setting [2], 397 nM.
As for “CCAUUUCAGUAAGGAUAUAUAAACAUGACGAUACAUGAGGAUCACCCAUGUGUAGAAGGUACUAAUACAUAUAAUACAAUGCUC”, the “apparent Kd” value was 19.2 nM under setting [1] and 15.7 nM under setting [2].
For the sequence “UCGGCGCGAGGAUAUACGUUUGCGCUUUUUCGUUUUUGCGUACAUGAGGAUCACCCAUGUAGAAGGCGCGCCGC”, the “apparent Kd” value was determined as 15.6 nM under setting [1] and 23 nM under setting [2].
The corresponding values for “AAAAUAAGUGUGAGGAUAUGCUGGUCCUUGGAUCAGCAGAAGGCACAUGAGGAUCACCCAUGUAAUAUAUUUAU” are 84.7 nM and 295 nM.
“UGGUACUACGGAGGAUAUCAUGUAUAUACAUGAGGAUCACCCAUGUCGUACGAGAGUACGGAGAUUGAGAAGGCCGUAGUACCU”: the “apparent Kd” value reads like this: under setting [3], 38.7 nM; under setting [4], 16.2 nM.
Taken in the same sequence, the figures for “AAGAAACAUGAGGAUCACCCAUGUAAAUAAAACACAGGAUAUCGAAUAUGGGAGAUUUAACGAGAAGGGUGAAGAA” were 100 nM and 56.6 nM.
On to “GGAACUCAUGUAGGAUAUGCAUGGCGAAGCUACGCAGAAGGACAUGAGGAUCACCCAUGUUCUAGCGUCUGGAUACAGAUGCAA”, for which the “apparent Kd” value reads like this: under setting [1], 169 nM; under setting [2], 130 nM.
Regarding “GAUAGGACAGAGAAGGACGUAGCUAGAGAUACUAGCAUAAAGUCCUCAACAUGAGGAUCACCCAUGUAGGAUAUCUGUCCUAUC”, the “apparent Kd” value runs as follows: under setting [1], 6.39 nM; under setting [2], 7.13 nM.
As to “UUACUACAUGAGGAUCACCCAUGUCAGGAUAUUGGAUAUGCCUUGGAAUACGUGUUUACAAGAAGGGACUAUAU”, the “apparent Kd” value amounted to 23.4 nM under setting [1] and 21.4 nM under setting [2].
In the case of “AAAUCGUCAGGAUAUGCUAGUAAAUGUUACAUUUCUUCAUAGCAGAAGGGACAUGAGGAUCACCCAUGUAAGUC”, the “apparent Kd” value under setting [1] came to 33.7 nM and the “apparent Kd” value under setting [2] is 45.6 nM.
With “GUGCGUGGCUAGGAUAUUGUGGAGUUUAGUCAGCGAGAAGGAGCCACAUGAGGAUCACCCAUGUGGUGAAGCUC”, the “apparent Kd” value was determined as 19.9 nM under setting [1] and 75 nM under setting [2].
Taken in the same sequence, the figures for “AGAAAUUCAGGAUAUACAUGAGGAUCACCCAUGUUUGGCGGAGGCGCCGAGAUCCCACGUAGAAGGGAAAAGAC” were 28 nM and 50.6 nM.
Taken in the same sequence, the figures for “GUUAUUUAUGUAGGAUAUGCGAGGCGAGCCUGAGCAGAAGGACAUGAGGAUCACCCAUGUAUUGCGGUUUAUGUUCAGAUCGCU” were 15.3 nM and 19 nM.
For “GGUCUGAUAUGAGGAUAUGCUCAGGAAUACUGAGCAGAAGGCAUGUGAAAACAUGAGGAUCACCCAUGUGAUCAAUACAGACCA”, the “apparent Kd” value by setting is: under setting [3], 147 nM; under setting [4], 23.7 nM.
With “CAGGAUAGAGGAUAUGCAUAGAUACAGAUUCAUGUAAUCCUACAUGAGGAUCACCCAUGUAGAAGGCUAUCCUG”, the “apparent Kd” value worked out at 15.1 nM under setting [1] and 35 nM under setting [2].
Taken in the same sequence, the figures for “GCUAGGCAUGUCAGGAUAUGCUGUACCUUGGUACAGCAGAAGGGACAUGAGGAUCACCCAUGUGCCUAUCUAGC” were 42.9 nM and 419 nM.
In the case of “UUAGGAGUUGUAGGAUAUCGGAUAGAAUGUAAACGAGAAGGACAUGAGGAUCACCCAUGUAUUGAAGAGAAGAGAGAGAGAGAG”, the “apparent Kd” value runs as follows: under setting [1], 24.5 nM; under setting [2], 21.1 nM.
The corresponding values for “GGGACGAAAGUCGAACGAUGUAGCAGAAGGACAUGAGGAUCACCCAUGUCAGCUGUAACAGCCAUGUAGGAUAUGCUACAUCCC” are 4.61 nM and 5.96 nM.
Taken in the same sequence, the figures for “CAUUAAUUGAUUAUUGUAUUUAUACAGGAUAUGUAACAUGAGGAUCACCCAUGUAUACAUGGGAAACAGAAGGGUAUAUAAAGA” were 33.7 nM and 29.9 nM.
The corresponding values for “GCUGCAUAGGCAGGAUAUGCAAUAAUUCGAAUAAAAUAUAACGAAUUAACAUGAGGAUCACCCAUGUAGAAGGGCCUGUGCAGC” are 5.51 nM and 4.99 nM.
As for “AGUCUGCGAGGAUAUACAUGAGGAUCACCCAUGUGCGAGAUACUAGUGAGGUCGAUUGGUAGAAGGCGCGGACA”, the “apparent Kd” value runs as follows: under setting [1], 111 nM; under setting [2], 66.1 nM.
Taken in the same sequence, the figures for “UGAUGUAAAGAGAAGGGCUACUGGUUGAAACCUGCGGCCUCUGGAACAUGAGGAUCACCCAUGUAGCAGGAUAUCUUUGCGUCA” were 169 nM and 31.4 nM.
As to “GUUUUUCCUCAUGUACAUGAGGAACAUGAGGAUCACCCAUGUAGAAGGAAUUCUCUUAAAUUAAGUUAGGAUAUACAUAUAUUU”, the “apparent Kd” value came to 464 nM under setting [1] and 285 nM under setting [2].
As to “UGCAUGUGAGGAUAUGUGUACUGUUUUUUGUUUAGAUGUACACAGAAGGCACAUGAGGAUCACCCAUGUAGUAC”, the “apparent Kd” value by setting is: under setting [1], 95.8 nM; under setting [2], 22.4 nM.
Regarding “AUUGGGACAUGAGGAUCACCCAUGUACGCAGUGGGUAGAUCACAGGAUAUGCGAAGUGUGUGAGAGCAGAAGGGUGAGUACUUA”, the “apparent Kd” value reads like this: under setting [3], 343 nM; under setting [4], 59.5 nM.
For “AGGAGAAAUGUAGGAUAUGUAUAUAUAUAUGGGCAAAGCGCAUAUAUAUAUACAGAAGGACAUGAGGAUCACCCAUGUUUCCCU”, the “apparent Kd” value is 11.4 nM under setting [1] and 13.5 nM under setting [2].
The corresponding values for “GCUGACGAUGUAGGAUAUCUCGACGAUAAGUCGAGAGAAGGACAUGAGGAUCACCCAUGUAACUCUACGUCAGCGAGGAAACUC” are 16.8 nM and 18 nM.
On to “AAGAUGCGGAUAGGAUAUGGAGAGAAAGAAAGACCAGAAGGAUUGGUCAUAUAACAUGAGGAUCACCCAUGUAUAUGUUGUGAA”, for which the “apparent Kd” value reads like this: under setting [1], 19.9 nM; under setting [2], 16.6 nM.
Taken in the same sequence, the figures for “GAGGUGUUAGGAUAUCGGAGAUGGAGAAGAACGGGAAGAGGCGAGAAGGAACAUGAGGAUCACCCAUGUAGGUG” were 433 nM and 329 nM.
The corresponding values for “UACUGGUGUGAGAAGGGACGUAUCUCCAUGAGGGUAGGGCUAUUAGAGAAGUCAGGAUAUCACAUGAGGAUCACCCAUGUGACG” are 8.25 nM and 9.9 nM.
Regarding “GGUUAUAUAACAUGAGGAUCACCCAUGUGAGUGGUCCGAAUAUAGGAUAUCCACACGAGAAGUGUGGAGAAGGAUAAUUUAUUA”, the “apparent Kd” value under setting [1] turned out to be 40.7 nM and the “apparent Kd” value under setting [2] came to 206 nM.
The corresponding values for “CCACUGUCAGGAUAUCGUGCAUAAACGUUUACAUUUAUGUGCGAGAAGGGACAUGAGGAUCACCCAUGUAAACG” are 314 nM and 515 nM.
Regarding “GAACCUAAGUCAGGAUAUGUCUAAGAAAACUGACAUGAGGAUCACCCAUGUGAAUGUAAAGCAUGGCAGAAGGGAUAUGGGUGG”, the “apparent Kd” value is, setting by setting: under setting [3], 171 nM; under setting [4], 315 nM.
Take “ACUGGUCGAGGAUAUACAUGAGGAUCACCCAUGUGGUUACGUGACGAUAGUCACGAAUGUAGAAGGCGACCAGU”: the “apparent Kd” value turned out to be 236 nM under setting [1] and 652 nM under setting [2].
With “AACCAACAUGAGGAUCACCCAUGUCAACCCAAGCGAGGAUAUCGGAGAAUAACAAUGGGACGAGAAGGCGCGACCU”, the “apparent Kd” value stood at 72.9 nM under setting [3] and 47.8 nM under setting [4].
The corresponding values for “UGUUGUAUUACAGGAUAUCUAUUGUUUUUAUAUAGAGAAGGGUAUUCACAUGAGGAUCACCCAUGUAUAUACGAGGAAGUUGUG” are 41.1 nM and 45.8 nM.
Consider “GUUUCGUGAGGAUAUGUGGCUUCGAUCGUGCGAAGAAGGCUACAGAAGGCACAUGAGGAUCACCCAUGUUCCUC”, for which the “apparent Kd” value is, setting by setting: under setting [1], 85.7 nM; under setting [2], 592 nM.
For the sequence “AAAAUUGGCAGAUAAAAGGUCACACAGGAUAUACUCCCAACAUGAGGAUCACCCAUGUACUGGCGGUAGAAGGGUGGGAUCCUC”, the “apparent Kd” value amounted to 50.7 nM under setting [3] and 13.5 nM under setting [4].
As to “GUGCUGGAGCUUUGCUUUAGUCGUACAUGAGGAUCACCCAUGUAGGAUAUGGUAGGCUUUGCUUACUAGAAGGAUAGAGUGGUC”, the “apparent Kd” value was 40.3 nM under setting [1] and 26.8 nM under setting [2].
As to “GGAAAACAUGAGGAUCACCCAUGUGAGGAUAUCGAUGUCCACCCUCCCGUGCGGGACUCGAGAAGGCACUUGGA”, the “apparent Kd” value amounted to 50.9 nM under setting [1] and 56.4 nM under setting [2].
As to “AUAUCGUCAGGAUAUGCUAGUAAAUGUUUCAUUUCUUCAUAGCAGAAGGGACAUGAGGAUCACCCAUGUAAGUC”, the “apparent Kd” value is, setting by setting: under setting [1], 37.6 nM; under setting [2], 39.6 nM.
